From PubChem BioAssay
An excerpt weighted towards active compounds, which were near 2.5% of everything screened.
TRPML3 ag – human mucolipin-3 channel agonism | 220,000 compounds, 0.29% hits | HEK293 TRPML3-YFP, Fluo-8 calcium fluorescence; 100% = the carbachol control signal | Q8TDD5 | activation, % at 3 µM | AID 1448;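 active = activation above its plate's cutoff, the mean activation of the plate's test wells plus 3 SD, cut at about 12% in these data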;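 note: 0% = DMSO only wells and 100% = carbachol wells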
Target sequence (Q8TDD5 whole entry, looked up): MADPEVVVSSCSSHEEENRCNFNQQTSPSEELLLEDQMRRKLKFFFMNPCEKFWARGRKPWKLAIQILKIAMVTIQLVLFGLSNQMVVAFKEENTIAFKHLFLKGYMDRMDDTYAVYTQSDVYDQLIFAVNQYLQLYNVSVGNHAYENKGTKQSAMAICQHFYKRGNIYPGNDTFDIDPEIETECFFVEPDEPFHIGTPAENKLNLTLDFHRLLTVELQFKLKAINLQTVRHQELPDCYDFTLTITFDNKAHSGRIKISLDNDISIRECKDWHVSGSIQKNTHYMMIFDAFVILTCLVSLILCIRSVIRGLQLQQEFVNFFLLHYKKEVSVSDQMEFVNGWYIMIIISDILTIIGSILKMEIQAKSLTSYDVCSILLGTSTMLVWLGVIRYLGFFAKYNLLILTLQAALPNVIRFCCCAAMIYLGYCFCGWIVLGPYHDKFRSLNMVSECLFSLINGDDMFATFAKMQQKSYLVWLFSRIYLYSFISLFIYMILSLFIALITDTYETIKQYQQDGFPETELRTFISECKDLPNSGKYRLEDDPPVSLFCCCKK
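Material: TRPML3-YFP stable HEK293 cells | Dosing: One concentration, 3 µM nominal, 0.3% DMSO | Timing: 125 s total fluorescence read per well | Technique: Fluo-8 calcium dye fluorescence, ex 470-495, em 515-575 nm | Measure: Percent activation from peak-to-basal fluorescence ratio, scaled between DMSO and carbachol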
OX1R antag-1 – blocks the human orexin 1 receptor. AID 434989. O43613. 330,000 compounds, 0.43% hits. inhibition, % at 5 µM. CHO/OX1R cells, Fluo-8 calcium fluorescence, orexin A;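 active = inhibition above its plate's threshold, mean inhibition of all tested compounds on the plate plus 3 SD, cut at about 37% in these data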;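 note: 0% = orexin A challenge wells and 100% = SB-334867-A antagonist wells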
CHO parental Ca – counter-screen: ATP calcium response change in parental CHO cells. parental CHO-K1, ATP-induced calcium, Fluo-8 fluorescence. inhibition, % at 5.6 µM. 330,000 compounds, 0.63% hits. AID 463079;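 active = inhibition above that plate's mean sample inhibition plus 3 SD, cut at about 26% in these data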;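 note: 0% = ATP-challenged DMSO wells and 100% = DMSO wells without ATP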
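Assay system: parental CHO cells; Read-out basis: percent inhibition of ATP-evoked calcium rise, normalized to controls; Benchmarks: ATP and no-ATP DMSO wells; Compound dosing: single nominal dose of 5.6 µM per compound; Signal: Fluo-8 calcium dye fluorescence; Also added: ATP as calcium-mobilizing challenge; Repeats: singlicate.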
TRPN1 ag – zebrafish TRPN1 (NompC) channel agonism; HEK293 zebrafish TRPN1-YFP, Fluo-8 calcium fluorescence; 100% = response to 87 µM carbachol; activation, % at 3 µM; 220,000 compounds, 0.18% hits; AID 1424;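 active = activation above its plate's cutoff, the mean activation of test wells on that plate plus 3 SD, cut at about 19% in these data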;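 note: 0% = DMSO alone and 100% = 87 µM carbachol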
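Material – zebrafish TRPN1-YFP in HEK293 cells · Doses – 3 µM single point · Schedule – dye 1 h 37 °C plus 30 min RT · Signal – Fluo-8 calcium fluorescence, excitation 470-495 nm, emission 515-575 nm · Read-out – % activation versus carbachol response · Control set – carbachol high, DMSO low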
OX1R antag-2 – OX1R (human) antagonism. OX1R-expressing cells, FRET antagonist read-out. inhibition, % at 6.6 µM. 330,000 compounds, 1.8% hits; in the data active = inhibition mostly above about 38%, no sharp cut-off; inactive = mostly below about 40%;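 note: 0% = agonist challenge alone and 100% = reference antagonist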
The depositor's hits bear a star.

Results for CCN(CC(=O)Nc1ccc(Br)cc1)C(=O)Cc1cccc(F)c1 ?
OX1R antag-1: -8.9; CHO parental Ca: -20.4; OX1R antag-2: 48.7*

What do the screens show for `O=C1CCCN2N=C(SCC(=O)Nc3cccc(Cl)c3)SC2=N1`?
OX1R antag-1: -16.8; CHO parental Ca: -6.3; OX1R antag-2: 17.4

What do the screens show for `O=C(COC(=O)CSc1ccccc1)NNC(=O)c1ccc([N+](=O)[O-])cc1`?
OX1R antag-1: -9.7; CHO parental Ca: -5.3; OX1R antag-2: 47.1

What do the screens show for `CCOc1ccc(NS(=O)(=O)c2cc(OC)ccc2OC)cc1`?
TRPML3 ag: -0.7; OX1R antag-1: -8.4; CHO parental Ca: -6.2; TRPN1 ag: -0.3; OX1R antag-2: 7.2

Results for N=c1c(C(=O)NCC2CCCO2)cc2c(=O)n3ccccc3nc2n1Cc1ccc(F)cc1 (stereo not given) ?
OX1R antag-1: -27.7; CHO parental Ca: 9.5; OX1R antag-2: 54.5*

What do the screens show for `CCOc1ccccc1N(CC(=O)Nc1ccc(OC)cc1OC)S(=O)(=O)c1ccccc1`?
OX1R antag-1: -7.9; CHO parental Ca: 0.0; OX1R antag-2: 50.3*

Results for CN1C(=O)c2ccc(C(=O)Nc3nccs3)cc2C1=O ?
TRPML3 ag: 0.3; OX1R antag-1: -19.2; CHO parental Ca: -10.2; TRPN1 ag: 1.6; OX1R antag-2: 72.5*

What do the screens show for `O=C(NC(=S)NC1CCCCC1)c1ccc(F)cc1`?
OX1R antag-1: -33.3; CHO parental Ca: -5.1; OX1R antag-2: 29.4

Results for O=C1[C@@H](Oc2ccccc2)[C@@H](c2cnc3ccccc3c2)N1c1ccccc1 ?
OX1R antag-1: 16.7; CHO parental Ca: -10.2; OX1R antag-2: 40.7*

How did c1ccc(-c2sc3ccccc3c2-c2ccc(OCCN3CCCCC3)cc2)cc1 do in these assays?
OX1R antag-1: -12.2; CHO parental Ca: -16.4; OX1R antag-2: 6.2

Results for Cc1ccc(-n2nnnc2SCc2nnc(-c3ccccc3Br)o2)c(C)c1 ?
TRPML3 ag: 0.3; OX1R antag-1: 62.8*; CHO parental Ca: 25.3; TRPN1 ag: 0.8; OX1R antag-2: 44.4*

Results for CCCCn1c(NC(=O)c2ccccc2Cl)c(C#N)c2nc3ccccc3nc21 ?
TRPML3 ag: 1.5; OX1R antag-1: 15.8; CHO parental Ca: -3.5; TRPN1 ag: 2.9; OX1R antag-2: 58.7*

Results for O=C(Nc1ccc(Cl)cn1)C1CCCN1S(=O)(=O)c1ccccc1 (stereo not given) ?
TRPML3 ag: 1.1; OX1R antag-1: 19.3; CHO parental Ca: -18.6; TRPN1 ag: 0.4; OX1R antag-2: 69.5*

How did Cc1cc(C)c(S(=O)(=O)c2ccccc2C)c(SCC(C)C)n1 do in these assays?
TRPML3 ag: 0.8; OX1R antag-1: 27.2; CHO parental Ca: 56.9*; TRPN1 ag: -0.2; OX1R antag-2: 16.1

Results for O=c1c2ccccc2sn1-c1ccccc1 ?
TRPML3 ag: 1.4; OX1R antag-1: 20.3; CHO parental Ca: 48.2*; TRPN1 ag: 0.4; OX1R antag-2: 46.5

What do the screens show for `Cc1cc(NC(=O)C2C3C(=O)N(CCC(C)C)C(C(=O)NCc4ccccc4)C34C=CC2(C)O4)no1` (stereo not given)?
TRPML3 ag: 0.4; OX1R antag-1: -2.3; CHO parental Ca: 1.8; TRPN1 ag: 1.0; OX1R antag-2: 46.1*

What do the screens show for `CCOc1ccc(CCNC(=O)CS(=O)Cc2nc(-c3ccccc3Cl)oc2C)cc1OCC` (stereo not given)?
OX1R antag-1: 17.6; CHO parental Ca: -25.5; OX1R antag-2: 72.1*

How did CC(C)c1ccc(NC(=O)C2CCCN2S(=O)(=O)c2ccccc2F)cc1 (stereo not given) do in these assays?
OX1R antag-1: 20.6; CHO parental Ca: -14.1; OX1R antag-2: 37.2*

Results for Cc1ccc(C)c(C(C)NC(=S)NCc2ccc(F)cc2)c1 (stereo not given) ?
OX1R antag-1: 41.4*; CHO parental Ca: 66.7*; OX1R antag-2: 30.6

Results for C/C(Cn1nnc2ccccc21)=N\NC(=O)c1ccc(Br)cc1 ?
TRPML3 ag: 0.7; OX1R antag-1: -12.4; CHO parental Ca: 2.7; TRPN1 ag: 1.6; OX1R antag-2: 15.0

How did O=C(NCc1ccccc1Cl)C1CCN(S(=O)(=O)c2ccc(N3CCCC3=O)cc2)CC1 do in these assays?
OX1R antag-1: -17.1; CHO parental Ca: -13.2; OX1R antag-2: 19.7

Results for Cc1ccc(C(=O)NCC(=O)NCC(=O)OCc2ccc(Oc3ccc([N+](=O)[O-])cc3)cc2)cc1 ?
TRPML3 ag: 1.1; OX1R antag-1: 59.3*; CHO parental Ca: 45.8*; TRPN1 ag: 5.8; OX1R antag-2: 49.2

How did O=C1Nc2ccc(Cl)cc2[C@@](C#CC2CC2)(C(F)(F)F)O1 do in these assays?
TRPML3 ag: -1.3; OX1R antag-1: 13.7; CHO parental Ca: 48.1*; TRPN1 ag: -3.7; OX1R antag-2: 20.4

What do the screens show for `O=C1CCCN1CCCNc1ncccc1[N+](=O)[O-]`?
OX1R antag-1: -7.9; CHO parental Ca: 6.2; OX1R antag-2: 42.9*

What do the screens show for `COCCCn1c(SCC(=O)NC2CCCCC2)nnc1-c1ccco1`?
OX1R antag-1: -13.8; CHO parental Ca: -5.6; OX1R antag-2: 22.5

Results for O=C(NCC1CC1)c1cc([N+](=O)[O-])cc([N+](=O)[O-])c1 ?
OX1R antag-1: -4.5; CHO parental Ca: -8.0; OX1R antag-2: 54.4*

What do the screens show for `CCn1cc([N+](=O)[O-])c(C(=O)Nc2c(C)nn(Cc3cccc(F)c3)c2C)n1`?
TRPML3 ag: 0.0; OX1R antag-1: -8.9; CHO parental Ca: -4.5; TRPN1 ag: 0.2; OX1R antag-2: -2.4

Results for O=C(CCCN1C(=O)S/C(=C\c2ccccc2)C1=O)NNC(=O)c1ccccc1O ?
TRPML3 ag: 0.8; OX1R antag-1: 0.6; CHO parental Ca: 6.5; TRPN1 ag: -1.5; OX1R antag-2: 56.4*

Results for CN1CCCN(C(=O)c2cccc3ccccc23)CC1 ?
OX1R antag-1: -6.4; CHO parental Ca: -7.5; OX1R antag-2: 1.9

How did COC(=O)c1cc(C(=O)Nc2nnc(CC(C)C)s2)cc([N+](=O)[O-])c1 do in these assays?
TRPML3 ag: 0.4; OX1R antag-1: -2.0; CHO parental Ca: -0.9; TRPN1 ag: 0.0; OX1R antag-2: 22.4

Results for Cc1ccc(N(C(=O)c2nsc(Cl)c2Cl)C(C(=O)NC2CCCC2)c2ccc(O)cc2)cc1C (stereo not given) ?
TRPML3 ag: -0.6; OX1R antag-1: -33.1; CHO parental Ca: -38.3; TRPN1 ag: -1.3; OX1R antag-2: 1.1

What do the screens show for `O=[N+]([O-])c1ccc(S(=O)(=O)Nc2nnc(C3CCCCC3)s2)cc1`?
OX1R antag-1: -9.8; CHO parental Ca: -7.0; OX1R antag-2: 21.5

What do the screens show for `COc1cc(NC(=O)c2ccno2)cc(C(=O)Nc2cccc(C(F)(F)F)c2)c1`?
OX1R antag-1: 14.6; CHO parental Ca: 26.8; OX1R antag-2: 18.2
